Our source for the IC50 and Ratio IC50 values is ChEMBL document CHEMBL1240524, “A focused library of protein tyrosine phosphatase inhibitors” (J Med Chem, 2010).

Each structure is given as a SMILES string.

Assay [1] concerns the target Secreted effector protein (Yersinia pestis, UniProt O68720). Nature of the assay: Inhibition of Yersinia pestis YOpH. An outline of the steps:
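Phosphatase activity was read at 25 °C with p-NPP at its Km (1.7 mM). The buffer was 50 mM 3,3-dimethylglutarate pH 7.0 with 50 mM NaCl, 1 mM EDTA and 10% DMSO. Initial rates came from hydrolysis at 420 nm, 30 to 150 s after mixing. Percent inhibition was measured and IC50 values were calculated from it.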

The target in assay [2] is T1, Tyrosine-protein phosphatase non-receptor type 2 (Homo sapiens, UniProt P17706).
T1 sequence (P17706 whole entry): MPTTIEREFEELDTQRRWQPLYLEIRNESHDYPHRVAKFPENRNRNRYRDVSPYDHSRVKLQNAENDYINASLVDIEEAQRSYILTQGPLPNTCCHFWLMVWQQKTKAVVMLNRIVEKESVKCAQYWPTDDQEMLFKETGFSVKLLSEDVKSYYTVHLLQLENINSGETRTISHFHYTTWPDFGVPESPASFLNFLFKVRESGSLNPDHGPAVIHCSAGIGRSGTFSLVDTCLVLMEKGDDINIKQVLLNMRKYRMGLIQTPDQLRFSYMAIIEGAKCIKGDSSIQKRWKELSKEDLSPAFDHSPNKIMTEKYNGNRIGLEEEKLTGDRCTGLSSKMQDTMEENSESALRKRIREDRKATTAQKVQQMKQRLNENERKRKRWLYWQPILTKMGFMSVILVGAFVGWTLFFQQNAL
Nature of the assay: Inhibition of TCPTP. In short, it runs like this:
(§1)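 Medium: 10% DMSO, 1 mM EDTA, 50 mM NaCl, 50 mM 3,3-dimethylglutarate, pH 7.0. Initial rates taken as absorbance at 420 nm from 30 to 150 s after mixing. IC50 derived from percent inhibition.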

Assay [3] has as its target T2, Tyrosine-protein phosphatase non-receptor type 1 (Homo sapiens, UniProt P18031).
T2 sequence (P18031 whole entry): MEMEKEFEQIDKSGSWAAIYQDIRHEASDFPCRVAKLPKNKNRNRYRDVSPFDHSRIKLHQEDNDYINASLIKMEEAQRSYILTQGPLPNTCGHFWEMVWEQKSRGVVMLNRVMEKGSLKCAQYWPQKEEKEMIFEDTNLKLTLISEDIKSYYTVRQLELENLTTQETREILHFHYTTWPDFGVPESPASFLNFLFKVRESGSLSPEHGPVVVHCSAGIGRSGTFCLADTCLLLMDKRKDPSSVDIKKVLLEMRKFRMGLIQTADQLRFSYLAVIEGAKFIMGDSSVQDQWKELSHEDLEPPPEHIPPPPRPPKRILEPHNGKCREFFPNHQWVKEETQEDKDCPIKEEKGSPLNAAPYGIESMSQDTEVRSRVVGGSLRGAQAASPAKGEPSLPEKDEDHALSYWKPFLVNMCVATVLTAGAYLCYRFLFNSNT
Briefly: Inhibition of PTP1B. In short, it runs like this: as §1

Assay [4] deals with T3, Tyrosine-protein phosphatase non-receptor type 7 (Homo sapiens, UniProt P35236).
T3 sequence (P35236 whole entry): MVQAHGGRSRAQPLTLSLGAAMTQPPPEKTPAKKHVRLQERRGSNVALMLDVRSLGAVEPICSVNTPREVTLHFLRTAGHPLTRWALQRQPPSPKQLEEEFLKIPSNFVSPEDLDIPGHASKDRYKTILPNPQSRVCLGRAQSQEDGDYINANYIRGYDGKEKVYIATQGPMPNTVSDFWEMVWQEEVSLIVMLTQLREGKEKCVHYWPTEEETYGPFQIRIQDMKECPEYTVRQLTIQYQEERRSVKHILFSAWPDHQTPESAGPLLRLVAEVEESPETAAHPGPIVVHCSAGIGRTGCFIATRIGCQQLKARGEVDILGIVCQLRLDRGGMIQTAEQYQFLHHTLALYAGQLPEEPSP
Nature of the assay: Inhibition of HePTP. In short, it runs like this: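 HePTP assayed with 4-methylumbelliferyl phosphate at 174 μM (its measured Km) at 25 °C in 10% DMSO, 1 mM EDTA, 50 mM NaCl, 50 mM 3,3-dimethylglutarate, pH 7.0. Initial rates read as fluorescence (ex 340, em 460 nm) from 0 to 150 s after mixing. IC50 derived from percent inhibition.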

Assay [5] can be described thus: Selectivity ratio of IC50 for TCPTP to IC50 for PTP1B.

Sequence of Secreted effector protein (O68720 whole entry): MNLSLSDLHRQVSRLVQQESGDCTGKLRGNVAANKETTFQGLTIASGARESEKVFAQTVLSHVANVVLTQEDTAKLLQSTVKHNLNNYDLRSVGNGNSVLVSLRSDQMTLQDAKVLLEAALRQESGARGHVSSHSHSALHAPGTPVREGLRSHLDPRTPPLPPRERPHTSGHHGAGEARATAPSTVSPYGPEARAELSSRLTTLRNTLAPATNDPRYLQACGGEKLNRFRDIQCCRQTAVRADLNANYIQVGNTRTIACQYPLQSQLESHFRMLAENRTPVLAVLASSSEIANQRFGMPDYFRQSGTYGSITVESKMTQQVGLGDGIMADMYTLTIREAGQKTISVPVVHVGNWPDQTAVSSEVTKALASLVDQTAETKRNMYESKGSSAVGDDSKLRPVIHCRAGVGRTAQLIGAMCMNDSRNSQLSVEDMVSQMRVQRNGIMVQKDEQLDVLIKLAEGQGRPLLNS

As to `O=C(O)C(=O)c1ccc(OCc2ccc(COc3ccc(C(=O)C(=O)O)cc3)c(C(=O)Nc3cccc(OCc4ccccc4)c3)c2)cc1`, the IC50 in assay [1] was 100 nM.

Turning to `Cc1ccccc1Oc1ccc(NC(=O)c2cc(COc3ccc(C(=O)C(=O)O)cc3)ccc2COc2ccc(C(=O)C(=O)O)cc2)cc1`, the IC50 in assay [1] was 230 nM.

Take `CCc1ccc(Oc2ccc(NC(=O)c3cc(COc4ccc(C(=O)C(=O)O)cc4)ccc3COc3ccc(C(=O)C(=O)O)cc3)cc2)cc1`: the IC50 in assay [2] amounted to 3500 nM; in assay [3], 490 nM; in assay [4] it was 52000 nM; in assay [1] it was 70 nM.

Molecule `O=C(O)C(=O)c1ccc(OCc2ccc(COc3ccc(C(=O)C(=O)O)cc3)c(C(=O)Nc3ccc(Oc4cccc(F)c4)cc3)c2)cc1` showed an IC50 in assay [1] of 220 nM.

For the molecule `O=C(O)C(=O)c1ccc(OCc2ccc(COc3ccc(C(=O)C(=O)O)cc3)c(C(=O)Nc3ccc(Oc4ccc(F)cc4)cc3)c2)cc1`, inhibition in assay [1] was half-maximal at 110 nM (IC50).

On to `O=C(O)C(=O)c1ccc(OCc2ccc(COc3ccc(C(=O)C(=O)O)cc3)c(C(=O)Nc3ccc(Oc4ccc(-c5ccccc5)cc4)cc3)c2)cc1`, for which the IC50 in assay [2] is 6500 nM; in assay [3], 220 nM; in assay [4], 21000 nM; in assay [1] it was 30 nM.

Regarding `COc1ccc(Oc2ccc(NC(=O)c3cc(COc4ccc(C(=O)C(=O)O)cc4)ccc3COc3ccc(C(=O)C(=O)O)cc3)cc2)cc1`, in assay [1], the IC50 was 1100 nM.

On to `Cc1ccc(Oc2ccc(NC(=O)c3cc(COc4ccc(C(=O)C(=O)O)cc4)ccc3COc3ccc(C(=O)C(=O)O)cc3)cc2)cc1`, for which the IC50 in assay [1] is 190 nM.

Molecule `O=C(O)C(=O)c1ccc(OCc2ccc(COc3ccc(C(=O)C(=O)O)cc3)c(C(=O)Nc3ccc(Oc4ccc(Cl)c(Cl)c4)cc3)c2)cc1` registered an IC50 in assay [1] of 210 nM.

`O=C(O)C(=O)c1ccc(OCc2ccc(COc3ccc(C(=O)C(=O)O)cc3)c(C(=O)Nc3ccc(Oc4ccc(F)cc4F)cc3)c2)cc1` had an IC50 in assay [1] of 910 nM.

With `O=C(O)C(=O)c1ccc(OCc2ccc(COc3ccc(C(=O)C(=O)O)cc3)c(C(=O)Nc3ccc(Oc4ccc(SC(F)(F)F)cc4)cc3)c2)cc1`, the IC50 in assay [2] is 4000 nM; in assay [3], 1600 nM; in assay [4], 53000 nM; in assay [1], 50 nM.

Turning to `CCCCCCc1ccc(Oc2ccc(NC(=O)c3cc(COc4ccc(C(=O)C(=O)O)cc4)ccc3COc3ccc(C(=O)C(=O)O)cc3)cc2)cc1`, the IC50 in assay [2] was 2300 nM; in assay [3] it was 1200 nM; in assay [4], 28000 nM; in assay [1], 90 nM.

Take `N#Cc1ccc(Oc2ccc(NC(=O)c3cc(COc4ccc(C(=O)C(=O)O)cc4)ccc3COc3ccc(C(=O)C(=O)O)cc3)cc2)cc1`: the IC50 in assay [1] was found to be 1300 nM.

`CC(C)c1ccc(Oc2ccc(NC(=O)c3cc(COc4ccc(C(=O)C(=O)O)cc4)ccc3COc3ccc(C(=O)C(=O)O)cc3)cc2)cc1` showed an IC50 in assay [1] of 800 nM.

For `O=C(O)C(=O)c1ccc(OCc2ccc(COc3ccc(C(=O)C(=O)O)cc3)c(C(=O)Nc3ccc(Oc4ccccc4)cc3)c2)cc1`, in assay [5], the Ratio IC50 was under 2. Also, it took 240 nM to reach half-maximal inhibition in assay [1] (IC50).

Consider `CCCCc1ccc(Oc2ccc(NC(=O)c3cc(COc4ccc(C(=O)C(=O)O)cc4)ccc3COc3ccc(C(=O)C(=O)O)cc3)cc2)cc1`, for which half-maximal inhibition in assay [1] (IC50) was put at 200 nM.

Molecule `CSc1ccc(Oc2ccc(NC(=O)c3cc(COc4ccc(C(=O)C(=O)O)cc4)ccc3COc3ccc(C(=O)C(=O)O)cc3)cc2)cc1` had an IC50 in assay [1] of 110 nM.
